A short description of experiment [1]: Cytotoxicity against mouse JC cells assessed as inhibition of cell survival after 48 hrs by SRB assay. Format: functional, cell-based. Summed up: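 JC (CRL-2116) cells kept in RPMI-1640 with L-glutamine, 10% FBS and 50 μg/ml gentamicin at 37 °C, 5% CO₂. Cells were seeded at about 20% confluency and left 24 h to attach, then exposed to a range of concentrations for 48 h. Cells were PBS-washed, fixed in 10% trichloroacetic acid and stained with 0.4% SRB in 1% acetic acid. Dye was dissolved in 10 mM Tris and absorbance read at 570 nm.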
In general terms: The SRB assay estimates cell density from bound dye.

Another experiment relates to JC. The experiment in a line: Modulatory activity at P-gp in mouse JC cells assessed as lowest drug concentration required to increase intracellular [3H]taxol accumulation pretreated for 30 mins prior to [3H]taxol addition measured after 60 mins by liquid scintillation counting analysis. Type of experiment: cell-based. Summed up: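 JC cells were seeded at about 25% confluency and grown 3–4 days to near confluency. Medium was switched to serum-free, and compounds were preincubated for 30 min at 37 °C. About 0.1 µCi [³H]Taxol (75 Ci/mmol) per well followed, for 60 min at 37 °C. Cells were washed twice with ice-cold PBS and lysed in 1% SDS. Intracellular label was counted by liquid scintillation, and the lowest concentration giving maximal accumulation was recorded.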

The nature of experiment [2]: Ratio of compound IC50 to paclitaxel IC50 for mouse JC cells after 48 hrs by SRB assay. Type of experiment: functional.

Data on 7 compounds can be found in ChEMBL document CHEMBL2331097, “Synthesis of 5,7-disubstituted-4-methyl-7H-pyrrolo[2,3-d]pyrimidin-2-amines as microtubule inhibitors” (Bioorg Med Chem, 2013).

Active and inactive are the calls of the source. No cut-off for these calls is given here.

As usually defined, the IC50 is the concentration needed to halve the response being measured. Consider `Cc1nc(N)nc2c1c(Sc1ccccc1)cn2Cc1ccccc1`, for which the IC50 in experiment [1] came to 4000 nM. Also, in the experiment with JC, the LED entry is “inactive”.

`COc1ccc(Cn2cc(Sc3ccccc3OC)c3c(C)nc(N)nc32)cc1`: the IC50 in experiment [1] was determined as 2500 nM. Also, in the experiment on JC, the LED result was “inactive”.

`COc1cc(Cn2cc(Sc3cc(OC)c(OC)c(OC)c3)c3c(C)nc(N)nc32)cc(OC)c1OC`: the 50% inhibitory concentration (IC50) in experiment [1] was greater than 100000 nM. In the experiment on JC, the LED entry is “inactive”.

As to `COc1cc(Cn2cc(CCc3cc(OC)c(OC)c(OC)c3)c3c(C)nc(N)nc32)cc(OC)c1`, in experiment [1], the 50% inhibitory concentration (IC50) is 3000 nM. The LED with JC is 1.5 µM.

With `COc1ccc(Sc2cn(Cc3ccccc3)c3nc(N)nc(C)c23)cc1`, the IC50 in experiment [1] was found to be 10000 nM. Besides, the LED result with JC is “inactive”.

Take `COc1ccccc1Cn1cc(CCc2cc(OC)c(OC)c(OC)c2)c2c(C)nc(N)nc21`: the IC50 in experiment [1] is 1000 nM. Also, the LED with JC turned out to be 2 µM. In addition, in experiment [2], the “Ratio IC50” value turned out to be 6.6.

For the compound `CC(=O)O[C@H]1C(=O)[C@@]2(C)[C@H]([C@H](OC(=O)c3ccccc3)[C@]3(O)C[C@H](OC(=O)[C@H](O)[C@@H](NC(=O)c4ccccc4)c4ccccc4)C(C)=C1C3(C)C)[C@]1(OC(C)=O)CO[C@@H]1C[C@@H]2O` [PACLITAXEL], the half-maximal inhibitory concentration (IC50) in experiment [1] came out at 150 nM.
